This passage reports Activity and CC50 results from ChEMBL document CHEMBL1138488, “Synthesis and biological evaluation of 3,3-difluoropyridine-2,4(1H,3H)-dione and 3-deaza-3-fluorouracil base and nucleoside derivatives” (J Med Chem, 2009).

The source made the active and inactive calls. No cut-off for these calls is given here.

Data set [1] has as its system Moloney murine sarcoma virus. In words: Antiviral activity against Moloney sarcoma virus replication infected in mouse […] cells assessed as virus-induced transformation of cells at <=100 uM measured on day 6 postinfection. Type of data set: functional, organism-based. The essentials: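 Murine C3H/3T3 embryo fibroblasts were grown to confluency and infected with Moloney murine sarcoma virus at 75 focus-forming units. Compound concentrations were then added, and virus-induced transformation was examined microscopically at day 6 postinfection.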

The subject of data set [2] is Human immunodeficiency virus 2. In words: Antiviral activity against HIV2 ROD replication in human CEM cells assessed as virus-induced giant cell formation at <=100 uM after 4 days. Type of data set: functional, organism-based. The conditions noted are these: CCRF-CEM. The essentials:
(§1)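 CEM cells (~3 × 10⁵ cells/cm³) were infected with 100 CCID₅₀/mL of HIV-1(III_B) or HIV-2(ROD) and seeded into wells containing compound dilutions. After 4 days at 37 °C, virus-induced giant cell formation was examined microscopically.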

The subject of data set [3] is Human betaherpesvirus 5. The data set is described as follows: Antiviral activity against HCMV Davis infected in HEL cells assessed as inhibition of virus-induced cytopathic effect at <=100 uM. Type of data set: functional, organism-based. The essentials: (§2)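 Confluent cell monolayers were inoculated with 100 CCID₅₀ of virus, and virus was adsorbed for 1 h. Residual virus was then removed and cells were incubated with serial compound concentrations ([…], ... µM). Cytopathicity was scored once it reached completion in untreated virus-infected control cultures.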

Data set [4] has as its system Human alphaherpesvirus 3. The data set is described as follows: Antiviral activity against thymidine kinase deficient Varicella zoster virus 07/1 infected in human HEL cells assessed as inhibition of virus-induced cytopathic effect at <=100 uM. Type of data set: functional, organism-based. The essentials:
as §2
On the technique in general: Protection from cytopathic effect is a common read-out in antiviral testing.

Data set [5] relates to Coxsackievirus B4. In words: Antiviral activity against Coxsackievirus B4 infected in human HeLa cells assessed as inhibition of virus-induced cytopathic effect at <=100 uM. Type of data set: functional, organism-based. A digest of the protocol: as §2
Data set [6] has as its system Sindbis virus. The data set is described as follows: Antiviral activity against Sindbis virus infected in african green monkey Vero cells assessed as inhibition of virus-induced cytopathic effect at <=100 uM. Type of data set: functional, organism-based. The essentials: as §2
For data set [7], the system named is Respiratory syncytial virus. In words: Antiviral activity against Respiratory syncytial virus infected in human HeLa cells assessed as inhibition of virus-induced cytopathic effect at <=100 uM. Type of data set: functional, organism-based. A digest of the protocol:
as §2

The test system of data set [8] is CCRF-CEM. In words: Cytostatic activity against human CEM cells at <=500 uM after 3 days by Coulter counting analysis. Type of data set: cell-based. The following applies: 72 h. A digest of the protocol:
(§3)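 Molt4/C8 or CEM lymphocytes were seeded at 75000 cells per well with varying compound concentrations. Viable cells were counted by Coulter counter after 3 days. CC₅₀ is the concentration inhibiting cell proliferation by 50%.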

The subject of data set [9] is Vesicular stomatitis virus. In words: Antiviral activity against Vesicular stomatitis virus infected in HEL cells assessed as inhibition of virus-induced cytopathic effect at <=100 uM. Type of data set: functional, organism-based.
The subject of data set [10] is Punta Toro virus. The data set is described as follows: Antiviral activity against Punta Toro virus infected in african green monkey Vero cells assessed as inhibition of virus-induced cytopathic effect at <=100 uM. Type of data set: functional, organism-based. The essentials: as §2
A short description of data set [11]: Cytostatic activity against human Molt4/C8 cells at <=500 uM after 3 days by Coulter counting analysis. Type of data set: ADME, cell-based. The following applies: molt-4, 72 h. The essentials: as §3
The subject of data set [12] is Vesicular stomatitis virus. In words: Antiviral activity against Vesicular stomatitis virus infected in human HeLa cells assessed as inhibition of virus-induced cytopathic effect at <=100 uM. Type of data set: functional, organism-based.
Data set [13] in a line: Cytostatic activity against human CEM cells after 3 days by Coulter counting analysis. Type of data set: cell-based, CCRF-CEM. The essentials: as §3
Data set [14] concerns Human alphaherpesvirus 3. The data set is described as follows: Antiviral activity against thymidine kinase expressing Varicella zoster virus Oka infected in human HEL cells assessed as inhibition of virus-induced cytopathic effect at <=100 uM. Type of data set: functional, organism-based. A digest of the protocol: as §2
Data set [15] has as its system Human immunodeficiency virus 1. The data set is described as follows: Antiviral activity against HIV1 3B replication in human CEM cells assessed as virus-induced giant cell formation at <=100 uM after 4 days. Type of data set: functional, organism-based. The conditions noted are these: CCRF-CEM. A digest of the protocol: as §1
Data set [16] is described as follows: Cytostatic activity against mouse L1210 cells after 2 days by Coulter counting analysis. Type of data set: ADME, cell-based. A digest of the protocol:
(§4)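 Murine leukemia L1210 cells were seeded at 50000 cells per well with varying compound concentrations. Viable cell number was counted by Coulter counter after 2 days.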

A short description of data set [17]: Cytostatic activity against human Molt4/C8 cells after 3 days by Coulter counting analysis. Type of data set: ADME, cell-based, MOLT-4. A digest of the protocol:
as §3

Data set [18] concerns Mammalian orthoreovirus 3. The data set is described as follows: Antiviral activity against Reovirus 3 infected in african green monkey Vero cells assessed as inhibition of virus-induced cytopathic effect at <=100 uM. Type of data set: functional, organism-based.
Data set [19] deals with Human betaherpesvirus 5. In words: Antiviral activity against HCMV AD169 infected in HEL cells assessed as inhibition of virus-induced cytopathic effect at <=100 uM. Type of data set: functional, organism-based. A digest of the protocol:
as §2

Data set [20] relates to Human respirovirus 3. The data set is described as follows: Antiviral activity against Parainfluenza virus type 3 infected in african green monkey Vero cells assessed as inhibition of virus-induced cytopathic effect at <=100 uM. Type of data set: functional, organism-based. A digest of the protocol:
as §2

The test system of data set [21] is Human alphaherpesvirus 1. The data set is described as follows: Antiviral activity against acyclovir-resistant […] kinase-deficient HSV1 KOS infected in HEL cells assessed as virus-induced cytopathic effect at <=100 uM. Type of data set: functional, organism-based.
The subject of data set [22] is Human alphaherpesvirus 2. In words: Antiviral activity against HSV2 strain G infected in HEL cells assessed as virus-induced cytopathic effect at <=100 uM. Type of data set: functional, organism-based.
For data set [23], the system named is Vaccinia virus. The data set is described as follows: Antiviral activity against Vaccinia virus infected in HEL cells assessed as inhibition of virus-induced cytopathic effect at <=100 uM. Type of data set: functional, organism-based. The conditions noted are these: Orthopoxvirus vaccinia.
Data set [24] has as its system L1210. In words: Cytostatic activity against mouse L1210 cells at <=500 uM after 2 days by Coulter counting analysis. Type of data set: ADME, cell-based. The conditions noted are these: l1210, 48 h. A digest of the protocol:
as §4

Data set [25] relates to Human alphaherpesvirus 1. The data set is described as follows: Antiviral activity against HSV1 KOS infected in HEL cells assessed as virus-induced cytopathic effect at <=100 uM. Type of data set: functional, organism-based.

As usually defined, the CC50 is the concentration giving 50% cytotoxicity. On to `O=c1c(F)c(O)ccn1[C@@H]1O[C@H](CO)[C@@H](O)[C@H]1O`, for which the result in data set [1], in data set [2], in data set [3], in data set [4], in [5] and in data set [6] was inactive. The outcome in data set [7], in data set [9], in [10], in [12], in data set [14] and in data set [15] was inactive. The outcome in data set [18], in data set [19], in [20], in data set [21], in [22] and in data set [23] was inactive. For the same compound, the outcome in data set [25] was inactive. Further, the Activity entry in [8], in [11] and in data set [24] was “Not Active” throughout. Also, the figures for the 50% cytotoxic concentration (CC50) at 72 h in data set [13] and in data set [17] were 9.6 µM and 4.4 µM, respectively. For the same compound, it took 6.7 µM to reach half-maximal cytotoxicity in data set [16] (CC50 at 48 h).
Take `CC1(O)C=CN([C@H]2C[C@H](O)[C@@H](CO)O2)C(=O)C1(F)F` (stereo not given in full): the result in data set [1], in data set [2], in data set [3], in data set [4], in data set [5] and in [6] was inactive. For the same compound, the result in data set [7], in data set [9], in data set [10], in data set [12], in data set [14] and in [15] was inactive. The outcome in data set [18], in data set [19], in data set [20], in data set [21], in data set [22] and in data set [23] was inactive. In data set [25], the outcome was inactive. In addition, the Activity entry in data set [8], in data set [11] and in data set [24] was “Not Active” each time.
For `NC(=O)Cc1ccn([C@H]2C[C@H](O)[C@@H](CO)O2)c(=O)c1F`, the outcome in data set [1], in data set [2], in data set [3], in [4], in data set [5] and in data set [6] was inactive. For the same compound, the outcome in data set [7], in data set [9], in data set [10], in data set [12], in [14] and in data set [15] was inactive. The result in data set [18], in data set [19], in data set [20], in data set [21], in data set [22] and in data set [23] was inactive. For the same compound, the outcome in [25] was inactive. Besides, the Activity entry in [8], in data set [11] and in data set [24] was “Not Active” in each case.
For the compound `O=c1c(F)c(O)ccn1[C@H]1C[C@H](O)[C@@H](CO)O1`, the result in data set [1], in data set [2], in data set [3], in data set [4], in [5] and in data set [6] was inactive. For the same compound, the outcome in data set [7], in data set [9], in data set [10], in data set [12], in data set [14] and in data set [15] was inactive. Besides, the outcome in [18], in data set [19], in data set [20], in [21], in [22] and in data set [23] was inactive. Also, the outcome in data set [25] was inactive. The Activity result in data set [8], in [11] and in data set [24] was “Not Active” each time.
As for `O=C1N([C@H]2C[C@H](O)[C@@H](CO)O2)C=CC(O)(c2ccccc2)C1(F)F` (stereo not given in full), the result in [1], in [2], in data set [3], in data set [4], in data set [5] and in data set [6] was inactive. The outcome in data set [7], in data set [9], in data set [10], in data set [12], in [14] and in data set [15] was inactive. Besides, the outcome in data set [18], in [19], in [20], in data set [21], in [22] and in data set [23] was inactive. Moreover, the result in data set [25] was inactive. Further, the Activity result in data set [8], in data set [11] and in data set [24] was “Not Active” in each case.
Consider `C#CC1(O)C=CN([C@@H]2O[C@H](CO)[C@@H](O)[C@H]2O)C(=O)C1(F)F` (stereo not given in full), for which the outcome in data set [1], in data set [2], in [3], in data set [4], in data set [5] and in data set [6] was inactive. Further, the result in data set [7], in data set [9], in [10], in [12], in data set [14] and in [15] was inactive. In addition, the outcome in [18], in data set [19], in data set [20], in [21], in data set [22] and in [23] was inactive. In [25], the result was inactive. Further, the Activity entry in data set [8], in [11] and in data set [24] was “Not Active” each time.
